# Reference: ChEMBL document CHEMBL1833955, “Optimization of (arylpiperazinylbutyl)oxindoles exhibiting selective 5-HT₇ receptor antagonist activity” (J Med Chem, 2011)
# What was measured:
# [1] = biological target: 5-hydroxytryptamine receptor 7 (Homo sapiens, UniProt P34969); assay: Displacement of [3H]CT from human 5-HT7 receptor expressed in CHO cells by scintillation spectrometry; type: cell-based
# Method in brief: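 Cloned human 5-HT7 receptor from CHO cells, run under the supplier's recommended conditions with [3H]CT. Nonspecific binding with 25 μM clozapine. Ended by GF/C filtration, then scintillation counting. Ki taken from two nine-concentration displacement curves run in triplicate, single-site fit.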
# [2] = biological target: T1, 5-hydroxytryptamine receptor 1A (Rattus norvegicus, UniProt P19327); assay: Displacement of [3H]8-OH-DPAT from 5-HT1A receptor in rat frontal cortex membrane after 45 mins by scintillation counting; type: cell membranes
# T1 sequence (P19327 whole entry): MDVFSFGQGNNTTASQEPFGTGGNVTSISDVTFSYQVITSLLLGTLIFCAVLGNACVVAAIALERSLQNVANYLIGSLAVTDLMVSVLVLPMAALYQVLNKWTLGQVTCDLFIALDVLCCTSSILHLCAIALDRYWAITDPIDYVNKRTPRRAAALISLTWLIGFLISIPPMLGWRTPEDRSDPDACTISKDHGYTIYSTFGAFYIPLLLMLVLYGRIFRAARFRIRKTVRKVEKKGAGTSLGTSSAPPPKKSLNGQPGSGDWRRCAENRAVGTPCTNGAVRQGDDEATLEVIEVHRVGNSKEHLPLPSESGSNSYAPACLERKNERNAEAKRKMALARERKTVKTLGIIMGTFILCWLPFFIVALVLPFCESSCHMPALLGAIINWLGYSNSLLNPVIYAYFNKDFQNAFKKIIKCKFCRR
# Method in brief: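 Membranes from adult rat frontal cortex, prepared in 50 mM Tris-HCl pH 7.7 with washes and a 37 °C preincubation. Incubation buffer: 6.66 mM CaCl2, 16.66 μM pargyline, 0.166% ascorbic acid. Ligand 1.5 nM [3H]8-OH-DPAT; 10 μM 5-HT defines nonspecific binding. 45 min at 25 °C, GF/B filtration, scintillation counting. Triplicates; Ki from two nine-point curves, single-site fit.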
# [3] = biological target: Adrenergic receptor alpha-1 (Rattus norvegicus) (UniProt P15823+P23944+P43140); assay: Displacement of [3H]prazosin from alpha1-adrenergic receptor in rat frontal cortex membrane at 10^-7 M after 45 mins by scintillation spectrometry; type: cell membranes
# Adrenergic receptor alpha-1 (Rattus norvegicus), sequence (P15823 whole entry, looked up): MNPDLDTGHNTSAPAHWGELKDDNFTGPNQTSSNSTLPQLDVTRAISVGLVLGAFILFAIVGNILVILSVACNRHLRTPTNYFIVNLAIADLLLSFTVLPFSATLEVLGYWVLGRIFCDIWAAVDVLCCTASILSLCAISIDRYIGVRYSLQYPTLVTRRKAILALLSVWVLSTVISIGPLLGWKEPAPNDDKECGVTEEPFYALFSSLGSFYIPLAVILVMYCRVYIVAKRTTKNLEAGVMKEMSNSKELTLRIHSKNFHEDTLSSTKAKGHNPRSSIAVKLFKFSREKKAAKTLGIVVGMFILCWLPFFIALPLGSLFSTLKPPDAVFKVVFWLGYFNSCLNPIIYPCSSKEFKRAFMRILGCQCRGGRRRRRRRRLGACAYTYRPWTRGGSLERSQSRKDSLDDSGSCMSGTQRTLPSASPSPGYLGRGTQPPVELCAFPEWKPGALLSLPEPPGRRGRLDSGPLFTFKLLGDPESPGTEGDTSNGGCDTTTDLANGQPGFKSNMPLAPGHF
# Adrenergic receptor alpha-1 (Rattus norvegicus), sequence (P23944 whole entry, looked up): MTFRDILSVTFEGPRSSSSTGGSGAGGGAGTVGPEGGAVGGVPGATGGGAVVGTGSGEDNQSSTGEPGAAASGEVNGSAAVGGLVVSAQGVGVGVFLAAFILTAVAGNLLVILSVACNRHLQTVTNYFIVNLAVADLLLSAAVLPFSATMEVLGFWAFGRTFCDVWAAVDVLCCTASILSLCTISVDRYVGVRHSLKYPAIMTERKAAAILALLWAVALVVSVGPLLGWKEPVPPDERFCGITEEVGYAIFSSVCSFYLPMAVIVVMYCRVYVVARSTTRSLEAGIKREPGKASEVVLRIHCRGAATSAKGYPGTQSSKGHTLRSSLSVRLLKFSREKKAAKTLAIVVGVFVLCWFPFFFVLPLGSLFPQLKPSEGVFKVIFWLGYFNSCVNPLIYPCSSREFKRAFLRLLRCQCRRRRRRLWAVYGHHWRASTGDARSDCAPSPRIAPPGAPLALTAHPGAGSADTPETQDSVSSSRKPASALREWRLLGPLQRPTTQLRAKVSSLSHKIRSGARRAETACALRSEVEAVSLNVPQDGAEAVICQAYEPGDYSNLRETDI
# Adrenergic receptor alpha-1 (Rattus norvegicus), sequence (P43140 whole entry, looked up): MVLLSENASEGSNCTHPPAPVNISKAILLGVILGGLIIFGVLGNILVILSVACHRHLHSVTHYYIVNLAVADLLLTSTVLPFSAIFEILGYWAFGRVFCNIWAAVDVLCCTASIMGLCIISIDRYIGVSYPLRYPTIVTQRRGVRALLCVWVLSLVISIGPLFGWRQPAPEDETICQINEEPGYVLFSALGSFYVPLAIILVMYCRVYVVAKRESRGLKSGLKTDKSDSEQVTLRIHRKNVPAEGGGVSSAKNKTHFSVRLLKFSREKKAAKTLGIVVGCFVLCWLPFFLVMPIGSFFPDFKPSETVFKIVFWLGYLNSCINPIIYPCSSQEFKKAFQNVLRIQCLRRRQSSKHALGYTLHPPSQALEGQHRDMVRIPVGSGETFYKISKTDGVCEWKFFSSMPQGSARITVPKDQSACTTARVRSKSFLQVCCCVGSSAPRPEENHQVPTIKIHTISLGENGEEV
# Method in brief: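 Rat frontal cortex membranes (tissue frozen on dry ice, homogenized in 50 mM Tris-HCl pH 7.7, washed by repeated 40 000 g spins at 4 °C) incubated with 0.6 nM [3H]prazosin, 45 min at 25 °C, triplicates; nonspecific binding with 10 μM prazosin. Filtration over GF/B filters presoaked in 0.05% polyethylenimine, scintillation counting; single test concentration 10^-7 M.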
# 5-hydroxytryptamine receptor 7, sequence (P34969 whole entry): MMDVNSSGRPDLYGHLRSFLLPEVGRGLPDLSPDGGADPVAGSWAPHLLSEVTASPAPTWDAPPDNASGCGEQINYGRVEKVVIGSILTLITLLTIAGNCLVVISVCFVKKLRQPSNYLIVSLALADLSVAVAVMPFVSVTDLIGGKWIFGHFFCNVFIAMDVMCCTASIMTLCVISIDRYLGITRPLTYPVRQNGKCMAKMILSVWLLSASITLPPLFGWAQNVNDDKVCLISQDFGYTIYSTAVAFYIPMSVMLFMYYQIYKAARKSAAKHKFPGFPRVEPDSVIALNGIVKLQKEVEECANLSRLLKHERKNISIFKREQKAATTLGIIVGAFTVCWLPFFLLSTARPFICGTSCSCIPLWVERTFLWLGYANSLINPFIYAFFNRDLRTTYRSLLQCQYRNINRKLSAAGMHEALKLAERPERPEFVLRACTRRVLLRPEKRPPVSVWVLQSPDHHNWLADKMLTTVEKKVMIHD
compound,measurement,setting,value
O=C1Nc2ccc(F)cc2C1CCCCN1CC=C(c2cccc(C(F)(F)F)c2)CC1 (stereo not drawn),Ki,[1],40 nM
same,Ki,[2],55 nM
same,inhibition,[3],11%
